# Experimental data taken from ChEMBL document CHEMBL1149704, “Virtual screening application of a model of full-length HIV-1 integrase complexed with viral DNA” (Bioorg Med Chem Lett, 2007).
# pIC50: −log10 of the molar value.
# Assays:
# [1] = target: T1, Human immunodeficiency virus type 1 integrase (Human immunodeficiency virus 1, UniProt Q7ZJM1); experiment: Inhibition of HIV1 integrase by BioVeris assay
# Method in brief: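 Electrochemiluminescent high-throughput screen measuring HIV-1 integrase strand transfer in the presence of Mg2+, with ruthenium-labelled reagents.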
# [2] = target: T1, Human immunodeficiency virus type 1 integrase; experiment: Inhibition of HIV1 integrase 3' processing activity
# Method in brief: (§1)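 Hits from the electrochemiluminescent screen were confirmed in a gel-based assay with Mg2+. IC50 values were determined separately for 3'-processing and strand transfer.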
# [3] = target: T1, Human immunodeficiency virus type 1 integrase; experiment: Inhibition of HIV1 integrase strand transfer activity; method in brief: as §1
# T1 sequence (Q7ZJM1 whole entry): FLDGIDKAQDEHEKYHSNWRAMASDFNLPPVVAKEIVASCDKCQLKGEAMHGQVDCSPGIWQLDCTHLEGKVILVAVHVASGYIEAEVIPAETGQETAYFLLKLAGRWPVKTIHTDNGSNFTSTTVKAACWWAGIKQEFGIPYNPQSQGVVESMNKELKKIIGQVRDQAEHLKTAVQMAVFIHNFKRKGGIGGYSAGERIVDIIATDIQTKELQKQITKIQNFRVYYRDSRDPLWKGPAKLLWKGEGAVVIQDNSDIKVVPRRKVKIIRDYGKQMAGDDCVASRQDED
Compound,pIC50 [1],pIC50 [2],pIC50 [3]
C=C(NNC(=O)C1CC1c1ccccc1)c1cccc(NC(=O)C2CCCCC2C(=O)O)c1 (stereo unspecified),3.95,4.19,4.31
CC(C)n1nc(C(=O)NN/C(=C/CC(=O)O)c2ccc(Br)cc2)c2ccccc2c1=O,3.17,3.53,–
O=C(O)COc1ccccc1/C=N/NC(=O)CSc1nc2ccccc2[nH]1,3.11,3.81,3.92
C=C(NNC(=O)Cc1ccc(O)cc1)c1ccc(NC(=O)CCC(=O)O)cc1,3.53,3.69,3.94
O=C(O)CCC(=O)Nc1ccccc1-c1ccccc1NC(=O)CCC(=O)O,4.43,< 3.48,< 3.48
C=C(NNC(=O)c1c[nH]c2ccccc12)c1cccc(NC(=O)CCCC(=O)O)c1,3.85,3.92,4.15
Cc1n[nH]c(O)c1C(c1ccc(-c2ccc(Cl)c(C(=O)O)c2)o1)c1c(O)n[nH]c1C,3.92,4.06,4.24
C=C(NNC(=O)C(C)Oc1ccccc1Cl)c1cccc(NC(=O)C2CCCCC2C(=O)O)c1 (stereo unspecified),3.74,< 3.48,< 3.48
Cc1[nH]nc(O)c1CC(=O)N/N=C/c1ccccc1OCC(=O)O,3.24,3.92,4.27
